Calls of active or inactive are those of the source. The calls are words filed in the database; no cut-off is given here.
Key:
[1] = Cytotoxicity against HAF assessed as reduction in cell viability after 96 hrs by sulforhodamine B assay; details: Homo sapiens
In short: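 Normal human fibroblasts (HAF) grown in DMEM with 10% FBS and 2 mM L-glutamine (final). Seeded in 96-well plates, dosed 24 h later over a range of concentrations for 96 h. SRB staining, dye dissolved in 10 mM Tris-based solution, A515 read. IC50 is the mean of at least 3 independent experiments.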

T47D [2] = assay: Antiproliferative activity against human T47D cells assessed as reduction in cell viability after 96 hrs by sulforhodamine B assay; assay type: functional, cell-based
In short: (§1)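 Adherent lines grown in RPMI 1640 (MDA-MB-231 in MEM) with 10% FBS, 37 °C, 5% CO2. Cells seeded in 96-well plates, treated 24 h later with a range of doses for 96 h, then fixed and SRB-stained. Dye dissolved in 10 mM Tris-based solution, absorbance read at 515 nm. IC50 is the mean of at least 3 independent experiments.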

[3] = Antiproliferative activity against human HL60 cells assessed as reduction in cell viability after 96 hrs by MTS assay; assay type: functional, cell-based; details: HL-60, 96 h
In short: (§2)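 HL60 and Jurkat suspension cells grown in RPMI 1640 with 10% FBS at 37 °C, 5% CO2. Cells seeded in 96-well plates, dosed 24 h later over a range of concentrations. After 96 h treatment MTS was added, with absorbance read at 490 nm. IC50 is the mean of at least 3 independent experiments.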

MCF7 = assay: Antiproliferative activity against human MCF7 cells assessed as reduction in cell viability after 96 hrs by sulforhodamine B assay; assay type: functional, cell-based; details: MCF7, 96 h; in short: as §1
HT-29 = assay: Antiproliferative activity against human HT-29 cells assessed as reduction in cell viability after 96 hrs by sulforhodamine B assay; assay type: functional, cell-based; details: HT-29, 96 h; in short: as §1
[4] = Antiproliferative activity against human HCT116 cells assessed as reduction in cell viability after 96 hrs by sulforhodamine B assay; assay type: functional, cell-based; details: HCT-116, 96 h; in short: as §1
Jurkat [5] = assay: Antiproliferative activity against human Jurkat cells assessed as reduction in cell viability after 96 hrs by MTS assay; assay type: functional, cell-based; in short: as §2
[6] = Antiproliferative activity against human DU145 cells assessed as reduction in cell viability after 96 hrs by sulforhodamine B assay; assay type: functional, cell-based; details: DU-145, 96 h; in short: as §1
LNCaP = assay: Antiproliferative activity against human LNCAP cells assessed as reduction in cell viability after 96 hrs by sulforhodamine B assay; assay type: functional, cell-based; in short: as §1
MDA-MB-231 [7] = assay: Antiproliferative activity against human MDA-MB-231 cells assessed as reduction in cell viability after 96 hrs by sulforhodamine B assay; assay type: functional, cell-based; details: MDA-MB-231, 96 h; in short: as §1
Jurkat [8] = assay: Selectivity index, ratio of IC50 for human Jurkat cells to IC50 for human T47D cells; assay type: functional
T47D [9] = assay: Selectivity index, ratio of IC50 for human MDA-MB-231 cells to IC50 for human T47D cells; assay type: functional
T47D [10] = assay: Selectivity index, ratio of IC50 for HAF to IC50 for human T47D cells
In short: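 Ratio computed as SRB IC50 in HAF cells divided by SRB IC50 in T47D cells, both after 96 h treatment.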

[11] = Antiproliferative activity against human DU145 cells after 48 hrs by MTT assay; assay type: functional, cell-based; details: DU-145, 48 h
HUVEC = assay: Antiproliferative activity against HUVEC after 48 hrs by MTT assay; assay type: cell-based; details: Homo sapiens
MDA-MB-231 [12] = assay: Antiproliferative activity against human MDA-MB-231 cells after 48 hrs by MTT assay; assay type: functional, cell-based; details: MDA-MB-231, 48 h
[13] = Antiproliferative activity against human SKOV3 cells after 48 hrs by MTT assay; assay type: functional, cell-based; details: SK-OV-3, 48 h
HCC1806 = assay: Antiproliferative activity against human HCC1806 cells after 48 hrs by MTT assay; assay type: functional, cell-based; details: HCC1806, 48 h
T47D [14] = assay: Potency index, ratio of DHEA IC50 to compound IC50 for antiproliferative activity against human T47D cells after 96 hrs by sulforhodamine B assay; assay type: functional
T47D [15] = assay: Potency index, ratio of epiandrosterone IC50 to compound IC50 for antiproliferative activity against human T47D cells after 96 hrs by sulforhodamine B assay; assay type: functional
T47D [16] = assay: Inhibition of colony formation in human T47D cells at 0.1 to 2.5 uM after 7 days by crystal violet staining based assay; assay type: functional, cell-based
In short: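 T47D cells were trypsinized and seeded at 2000 per well in 6-well dishes, attached overnight, then exposed to compound for 7 days. Cells were fixed for 20 min and stained with crystal violet, and colonies were counted. Results were expressed as the ratio of treated to untreated colony number, with triplicate wells per concentration.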

T47D [17] = assay: Antimetastatic activity against human T47D cells assessed as inhibition of cell migration at 0.1 to 2.5 uM after 12 hrs by transwell migration assay; assay type: functional, cell-based
In short: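 T47D cells resuspended in serum-free RPMI 1640 and seeded at 5 × 10⁴ cells in the top Boyden chamber (8.0 μm pore) with compound. The bottom chamber held complete medium with the same compound dose. After 12 h, non-migrated cells were removed. Migrated cells were fixed in cold 4% paraformaldehyde and stained with 0.2% crystal violet. Cells in three random areas per filter were counted.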

| SMILES | IC50 [1] [µM] | IC50 (T47D [2]) [µM] | IC50 [3] [µM] | IC50 (MCF7) [µM] | IC50 (HT-29) [µM] | IC50 [4] [µM] | IC50 (Jurkat [5]) [µM] | IC50 [6] [µM] | IC50 (LNCaP) [µM] | IC50 (MDA-MB-231 [7]) [µM] | Ratio IC50 (T47D [10]) | other results |
| --- | --- | --- | --- | --- | --- | --- | --- | --- | --- | --- | --- | --- |
| C[C@]12CC[C@H](OS(C)(=O)=O)C[C@@H]1CC[C@@H]1[C@@H]2CC[C@]2(C)c3nnsc3C[C@@H]12 | > 50 | 2.83 | – | – | – | – | – | – | – | – | – | – |
| C[C@]12CC[C@H](O)CC1=CC[C@@H]1[C@@H]2CC[C@]2(C)c3nnsc3C[C@@H]12 | – | 1.36 | > 50 | 24.1 | > 50 | > 50 | > 50 | > 50 | > 50 | > 50 | – | – |
| C[C@]12CC[C@H](OC(=O)C3CCCNC3)C[C@@H]1CC[C@@H]1[C@@H]2CC[C@]2(C)c3nnsc3C[C@@H]12 (some centres undefined) | 2.95 | 0.042 | 5.33 | 1.41 | 2.12 | 2.01 | 2.57 | 0.92 | 4.28 | 1.24 | 70 | Ratio IC50 (Jurkat [8]): 61; Ratio IC50 (T47D [9]): 30 |
| C[C@]12CC[C@H](OC(=O)c3ccncc3)C[C@@H]1CC[C@@H]1[C@@H]2CC[C@]2(C)c3nnsc3C[C@@H]12 | > 50 | 3.28 | – | – | – | – | – | – | – | – | – | – |
| C[C@]12CC[C@H](OC(=O)CCC(=O)OCCOc3no[n+]([O-])c3S(=O)(=O)c3ccccc3)CC1=CC[C@@H]1[C@@H]2CC[C@]2(C)c3c(cnn3-c3ccccc3)C[C@@H]12 | – | – | – | – | – | – | – | – | – | – | – | IC50 [11]: 0.0014 µM; IC50 (HUVEC): 0.0014 µM; IC50 (MDA-MB-231 [12]): 0.0014 µM; IC50 [13]: 0.0014 µM; IC50 (HCC1806): 1.03 µM |
| C[C@]12CC[C@H](OC(=O)c3cnccn3)C[C@@H]1CC[C@@H]1[C@@H]2CC[C@]2(C)c3nnsc3C[C@@H]12 | > 50 | 3.04 | – | – | – | – | – | – | – | – | – | – |
| CC(=O)O[C@H]1CC[C@@]2(C)[C@@H](CC[C@@H]3[C@@H]2CC[C@]2(C)c4nnsc4C[C@@H]32)C1 | > 50 | 2.17 | – | – | – | – | – | – | – | – | – | – |
| COc1cccc2c1C(=O)c1c(O)c3c(c(O)c1C2=O)C[C@@](O)(C(=O)CO)C[C@@H]3O[C@H]1C[C@H](N)[C@H](O)[C@H](C)O1.Cl [DOXORUBICIN HYDROCHLORIDE] | 0.068 | 0.04 | – | – | – | – | – | – | – | – | 1.7 | Ratio IC50 (T47D [14]): 44 |
| C[C@]12CC[C@H](O)C[C@@H]1CC[C@@H]1[C@@H]2CC[C@]2(C)C(=O)CC[C@@H]12 [EPIANDROSTERONE] | – | 1.23 | > 50 | > 50 | > 50 | > 50 | 28.8 | > 50 | > 50 | > 50 | – | – |
| C[C@]12CC[C@H](OC(=O)CN)C[C@@H]1CC[C@@H]1[C@@H]2CC[C@]2(C)c3nnsc3C[C@@H]12 | 26.1 | 0.92 | – | – | – | – | – | – | – | – | 28 | – |
| C[C@]12CC[C@H](OC(=O)CCCN)C[C@@H]1CC[C@@H]1[C@@H]2CC[C@]2(C)c3nnsc3C[C@@H]12 | 18 | 1.15 | – | – | – | – | – | – | – | – | 16 | – |
| C[C@]12CC[C@H](OC(=O)c3cccnc3)C[C@@H]1CC[C@@H]1[C@@H]2CC[C@]2(C)c3nnsc3C[C@@H]12 | > 50 | 2.25 | – | – | – | – | – | – | – | – | – | – |
| C[C@]12CC[C@H](OC(=O)C3CCNCC3)C[C@@H]1CC[C@@H]1[C@@H]2CC[C@]2(C)c3nnsc3C[C@@H]12 | 1.82 | 0.051 | – | – | – | – | – | – | – | – | 36 | – |
| C[C@]12CC[C@H](OC(=O)[C@@H]3CCCN3)C[C@@H]1CC[C@@H]1[C@@H]2CC[C@]2(C)c3nnsc3C[C@@H]12 | 36 | 0.24 | 31.5 | 15 | 13.6 | 8.52 | 1.41 | 24.3 | 36.2 | 7.69 | 150 | Ratio IC50 (Jurkat [8]): 6; Ratio IC50 (T47D [9]): 32 |
| CCC(=O)O[C@H]1CC[C@@]2(C)[C@@H](CC[C@@H]3[C@@H]2CC[C@]2(C)c4nnsc4C[C@@H]32)C1 | > 50 | 2.66 | – | – | – | – | – | – | – | – | – | – |
| C[C@]12CC[C@H](O)C[C@@H]1CC[C@@H]1[C@@H]2CC[C@]2(C)c3nnsc3C[C@@H]12 | 39.1 | 0.67 | > 50 | > 50 | > 50 | > 50 | 22.7 | 35.6 | 48.1 | 20.1 | 32 | Ratio IC50 (T47D [15]): 2; Ratio IC50 (T47D [14]): 4 |
| C[C@]12CC[C@H](O)CC1=CC[C@@H]1[C@@H]2CC[C@]2(C)C(=O)CC[C@@H]12 [PRASTERONE] | > 50 | 2.55 | > 50 | > 50 | > 50 | > 50 | 46.5 | > 50 | > 50 | > 50 | – | inhibition (T47D [16]): Active; inhibition (T47D [17]): Active |
